Data reported in ChEMBL document CHEMBL1129435, “Acyclic nucleotide analogs derived from 8-azapurines: synthesis and antiviral activity” (J Med Chem, 1996).
≈ marks a conversion by molar mass, not a printed value.

Assays:
[1] = system: Moloney murine sarcoma virus; test: Compound was tested for anti-retroviral activity against moloney murine sarcoma virus (MSV) in murine C3H/3T3 embryo fibroblast cell culture; assay type: functional, organism-based
Outline: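 C3H/3T3 fibroblasts were seeded at 5 × 10⁵ cells/mL. After 24 h they were infected with 80 focus-forming units of MSV for 90-120 min at 37 °C; the virus came from tumours induced by intramuscular inoculation of 3-day-old NMRI mice. The medium was then replaced with fresh medium containing various compound concentrations. Transformation was scored microscopically after 6 days.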

[2] = system: Human immunodeficiency virus 1; test: Inhibition of human immunodeficiency virus-1 (HIV-1) induced cytopathicity in CEM cells; assay type: functional, organism-based; conditions: Human immunodeficiency virus 1, CCRF-CEM
Outline: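 CEM cells (~3 × 10⁵ cells/mL) were infected with HIV-1(IIIB) at 100 CCID50 per µL. Infected cells were plated with compound dilutions and incubated 4 days at 37 °C. Giant cell formation was then examined microscopically.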

[3] = system: Human immunodeficiency virus 2; test: Inhibition of human immunodeficiency virus-2 (HIV-2) induced cytopathicity in CEM cells; assay type: functional, organism-based; conditions: Human immunodeficiency virus 2, CCRF-CEM
[4] = Antiviral activity against herpes simplex virus-1 KOS in E6SM cell culture; assay type: functional, cell-based; conditions: Human alphaherpesvirus 1, E6SM
Outline: (§1)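 Confluent cell monolayers in microtiter trays were inoculated with 100 CCID50 of virus. After 1 h adsorption the residual virus was removed. Cells were then incubated with serial compound concentrations (400, 200, 100, ... µg/mL). Cytopathicity was scored once it was complete in untreated infected controls. The value is the 50% inhibitory concentration, or the concentration reducing plaque formation by 50%, in µg/mL.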

Human alphaherpesvirus 1 = test: Antiviral activity against thymidine kinase deficient herpes simplex virus-1 HSV-1 TK- B2006 strain in E6SM cell culture; assay type: functional, organism-based; conditions: Human alphaherpesvirus 1, E6SM; outline: as §1
[5] = Antiviral activity against thymidine kinase deficient herpes simplex virus-1 HSV-1 TK- VMW-1837 strain in E6SM cell culture; assay type: functional, cell-based; conditions: Human alphaherpesvirus 1, E6SM; outline: as §1
Vaccinia virus = test: Antiviral activity against vaccinia virus (VV) in E6SM cell culture; assay type: functional, organism-based; conditions: Orthopoxvirus vaccinia
Human alphaherpesvirus 2 = test: Antiviral activity in herpes simple virus-2 (HSV-2) Lyons strain in E6SM cell culture; assay type: functional, organism-based; conditions: Human alphaherpesvirus 2, E6SM; outline: as §1
Human alphaherpesvirus 3 [6] = test: Antiviral activity in TK+ varicella zoster virus (VZV) YS strain in HEL cell culture; assay type: functional, organism-based; conditions: Human alphaherpesvirus 3, HEL
Human betaherpesvirus 5 = test: Antiviral activity against cytomegalovirus (CMV) AD169 strain in HEL cell culture; assay type: functional, organism-based; conditions: Human betaherpesvirus 5, HEL; outline: as §1
Cytomegalovirus = test: Antiviral activity against cytomegalovirus (CMV) Davis strain in HEL cell culture; assay type: functional, organism-based; conditions: Human betaherpesvirus 5, HEL; outline: as §1
Human alphaherpesvirus 3 [7] = test: Antiviral activity in TK+ varicella zoster virus (VZV) 07/1 strain in HEL cell culture; assay type: functional, organism-based; conditions: Human alphaherpesvirus 3, HEL
Human alphaherpesvirus 3 [8] = test: Antiviral activity in TK+ varicella zoster virus (VZV) OKA strain in HEL cell culture; assay type: functional, organism-based; conditions: Human alphaherpesvirus 3, HEL
[9] = system: Human immunodeficiency virus 1; test: Inhibition of human immunodeficiency virus-1 (HIV-1) induced cytopathicity in human MT-4 cells; assay type: functional, organism-based; conditions: Human immunodeficiency virus 1, MT4
Outline: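 MT-4 cells (~4 × 10⁵ cells/mL) were infected with HIV-1(IIIB) at 100 CCID50 per µL. Infected cells were seeded into wells containing compound dilutions and incubated 5 days at 37 °C. Viable cells were then counted by trypan blue exclusion in a blood cell counting chamber.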

Row | Compound | IC50 [1] [µg/mL] | IC50 [2] [µg/mL] | IC50 [3] [µg/mL] | IC50 [4] [µg/mL] | IC50 (Human alphaherpesvirus 1) [µg/mL] | IC50 [5] [µg/mL] | IC50 (Vaccinia virus) [µg/mL] | IC50 (Human alphaherpesvirus 2) [µg/mL] | IC50 (Human alphaherpesvirus 3 [6]) [µg/mL] | IC50 (Human betaherpesvirus 5) [µg/mL] | IC50 (Cytomegalovirus) [µg/mL] | IC50 (Human alphaherpesvirus 3 [7]) [µg/mL] | IC50 (Human alphaherpesvirus 3 [8]) [µg/mL] | IC50 [9] [µg/mL]
1 | C[C@H](Cn1nnc2c(N)ncnc21)OCP(=O)(O)O | 0.85 (≈ 2.95 µM) | 7 (≈ 24.3 µM) | 10 (≈ 34.7 µM) | 70 (≈ 243 µM) | 70 (≈ 243 µM) | 100 (≈ 347 µM) | > 400 | 100 (≈ 347 µM) | 8 (≈ 27.8 µM) | > 40 | > 40 | 5 (≈ 17.3 µM) | 8 (≈ 27.8 µM) | 5.2 (≈ 18 µM)
2 | Cc1cn([C@H]2C[C@H](N=[N+]=[N-])[C@@H](CO)O2)c(=O)[nH]c1=O [ZIDOVUDINE] | 0.02 (≈ 0.0748 µM) | 0.005 (≈ 0.0187 µM) | 0.008 (≈ 0.0299 µM) | – | – | – | – | – | – | – | – | – | – | –
3 | Nc1ncnc2c1nnn2C[C@@H](CF)OCP(=O)(O)O | > 200 | > 100 | > 100 | > 400 | > 400 | > 400 | > 400 | > 400 | > 40 | > 40 | > 40 | > 40 | > 40 | –
4 | C[C@H](Cn1nc2nc(N)nc(O)c2n1)OCP(=O)(O)O | > 40 | 20 (≈ 65.7 µM) | 20 (≈ 65.7 µM) | > 100 | > 400 | > 400 | > 400 | > 400 | > 20 | > 50 | > 50 | – | > 20 | 20 (≈ 65.7 µM)
5 | C[C@H](Cn1nnc2c(O)nc(N)nc21)OCP(=O)(O)O | 0.43 (≈ 1.41 µM) | 2 (≈ 6.57 µM) | 2 (≈ 6.57 µM) | 20 (≈ 65.7 µM) | > 100 | 20 (≈ 65.7 µM) | > 100 | 20 (≈ 65.7 µM) | 28 (≈ 92 µM) | 50 (≈ 164 µM) | 35 (≈ 115 µM) | 20 (≈ 65.7 µM) | 40 (≈ 131 µM) | 2.42 (≈ 7.96 µM)
6 | Nc1nc(N)c2nnn(CCOCP(=O)(O)O)c2n1 | 0.75 (≈ 2.59 µM) | – | – | 70 (≈ 242 µM) | 150 (≈ 519 µM) | 150 (≈ 519 µM) | > 400 | 150 (≈ 519 µM) | > 40 | > 40 | > 40 | > 40 | > 40 | 45.8 (≈ 158 µM)
7 | Nc1ncnc2nn(C[C@@H](CF)OCP(=O)(O)O)nc12 | 13.1 (≈ 42.8 µM) | – | – | > 40 | > 40 | – | > 40 | – | > 10 | > 400 | > 400 | > 10 | > 10 | 15 (≈ 49 µM)
8 | Nc1nc(N)c2nnn(C[C@@H](CO)OCP(=O)(O)O)c2n1 | 1 (≈ 3.13 µM) | > 100 | > 100 | 20 (≈ 62.7 µM) | 20 (≈ 62.7 µM) | 40 (≈ 125 µM) | 20 (≈ 62.7 µM) | 40 (≈ 125 µM) | 6 (≈ 18.8 µM) | 100 (≈ 313 µM) | 100 (≈ 313 µM) | 6 (≈ 18.8 µM) | 9 (≈ 28.2 µM) | > 100
9 | Nc1ncnc2c1nnn2C[C@H](O)CO | > 100 | > 100 | > 100 | > 200 | – | – | – | – | > 40 | > 100 | – | > 40 | > 40 | –
10 | Nc1ncnc2nn(CCOCP(=O)(O)O)nc12 | > 100 | – | – | > 400 | > 400 | > 400 | > 400 | > 400 | > 100 | > 100 | > 100 | > 100 | > 100 | > 100
11 | C[C@@H](Cn1nnc2c(O)nc(N)nc21)OCP(=O)(O)O | 27 (≈ 88.8 µM) | 40 (≈ 131 µM) | 85 (≈ 279 µM) | 300 (≈ 986 µM) | > 400 | 300 (≈ 986 µM) | 300 (≈ 986 µM) | 300 (≈ 986 µM) | 4 (≈ 13.1 µM) | > 40 | > 40 | > 40 | 10 (≈ 32.9 µM) | 52.7 (≈ 173 µM)
12 | Nc1nc2c(ncn2COCCO)c(=O)[nH]1 [ACYCLOVIR] | – | – | – | 0.015 (≈ 0.0666 µM) | – | – | – | – | – | 13 (≈ 57.7 µM) | – | – | – | –
